Active and inactive are the calls of the source. The rule behind the calls is not given here.
Columns and labels:
[1] = test system: Mus musculus; assay: Neurotoxicity in CD1 albino mouse assessed as acute motor impairment at 100 to 300 mg/kg, ip after 0.5 hrs by rotarod test; type: toxicity, organism-based; settings: in vivo
Procedure, shortened: (§1)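 Male CD-1 mice given 30, 100 or 300 mg/kg ip in 0.5% methylcellulose, tested at 0.5 and 4 h. Motor impairment was scored as failure to keep balance for at least 1 min on a rod rotating at 10 rpm. Minimum dose causing impairment reported.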

[2] = test system: Mus musculus; assay: Neurotoxicity in CD1 albino mouse assessed as acute motor impairment at 300 mg/kg, ip after 4 hrs by rotarod test; type: toxicity, organism-based; settings: in vivo; procedure, shortened: as §1
[3] = test system: Mus musculus; assay: Anticonvulsant activity in CD1 albino mouse assessed as protection against maximal electroshock-induced seizures at 100 to 300 mg/kg, ip after 0.5 hrs; type: functional; settings: read-out: MED
[4] = test system: Mus musculus; assay: Anticonvulsant activity in CD1 albino mouse assessed as protection against maximal electroshock-induced seizures at 300 mg/kg, ip after 4 hrs; type: functional, organism-based
[5] = test system: Mus musculus; assay: Anticonvulsant activity in CD1 albino mouse assessed as protection against subcutaneous pentylenetetrazole-induced seizures at 100 to 300 mg/kg, ip after 0.5 hrs; type: functional; settings: CD1, 0.5 h, read-out: MED
Procedure, shortened: (§2)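 Male CD-1 mice (16-26 g), compounds ip in 0.5% methylcellulose/water at 30, 100 or 300 mg/kg, 3-4 per group. At 0.5 or 4 h, pentylenetetrazole 85 mg/kg was injected sc. Protection was absence of clonic convulsions (at least 5 s) over a 30 min observation. Minimum active dose recorded.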

[6] = test system: Mus musculus; assay: Anticonvulsant activity in CD1 albino mouse assessed as protection against subcutaneous pentylenetetrazole-induced seizures at 300 mg/kg, ip after 4 hrs; type: functional, organism-based; procedure, shortened: as §2
[7] = Neurotoxicity in ip dosed CD1 albino mouse assessed as acute motor impairment by rotarod test; type: toxicity, organism-based; settings: in vivo
Procedure, shortened: (§3)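 Quantitation in male CD-1 mice dosed ip at the previously estimated time of peak effect. Seizures were induced by MES or by sc pentylenetetrazole 85 mg/kg; rotarod at 10 rpm assessed motor impairment. Groups of six, at least three doses giving 10-90% effect.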

[8] = test system: Mus musculus; assay: Anticonvulsant activity in ip dosed CD1 albino mouse assessed as time to peak effect by 6Hz psychomotor seizure test; type: functional
Procedure, shortened: (§4)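 6-Hz corneal stimulation at 32 mA (6 Hz, 3 s) in male CD-1 mice dosed ip. Groups of six received several doses until at least three points fell between 10 and 90% protection. […] PI = TD50/ED50 (rotarod).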

[9] = test system: Mus musculus; assay: Neurotoxicity in CD1 albino mouse assessed as acute motor impairment at 300 mg/kg, ip measured after 0.5 hrs by rotarod test; type: toxicity, organism-based; settings: in vivo; procedure, shortened: as §1
[10] = test system: Mus musculus; assay: Anticonvulsant activity in CD1 albino mouse assessed as protection against maximal electroshock-induced seizures at 300 mg/kg, ip after 0.5 hrs; type: functional, organism-based
[11] = test system: Mus musculus; assay: Anticonvulsant activity in CD1 albino mouse assessed as protection against subcutaneous pentylenetetrazole-induced seizures at 300 mg/kg, ip after 0.5 hrs; type: functional, organism-based; procedure, shortened: as §2
[12] = test system: Mus musculus; assay: Anticonvulsant activity in ip dosed CD1 albino mouse assessed as time to peak effect; type: functional; procedure, shortened: as §3
[13] = test system: Mus musculus; assay: Anticonvulsant activity in ip dosed CD1 albino mouse assessed as protection against 32 mA-current- for 3 secs induced seizure by 6Hz psychomotor seizure test; type: functional; procedure, shortened: as §4
[14] = organism: Mus musculus; assay: Protection index, ratio of TD50 for CD1 albino mouse to ED50 for protection against 32 mA-current- for 3 secs induced seizure in CD1 albino mouse by 6Hz psychomotor seizure test; procedure, shortened: as §4
[15] = test system: Mus musculus; assay: Anticonvulsant activity in CD1 mouse assessed as protection against 32 mA-current- for 3 secs induced seizure at 100 mg/kg, ip after 0.25 hrs by 6Hz psychomotor seizure test; type: functional
Procedure, shortened: (§5)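 Male CD-1 mice given 100 mg/kg ip in 0.5% methylcellulose, four per time point. Corneal stimulation at 32 mA, 0.2 ms monopolar rectangular pulses at 6 Hz for 3 s, from a constant-current device. A mouse was protected if it resumed normal exploratory behavior within 10 s. Reported as number protected over number tested.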

[16] = test system: Mus musculus; assay: Anticonvulsant activity in CD1 mouse assessed as protection against 32 mA-current- for 3 secs induced seizure at 100 mg/kg, ip after 2 hrs by 6Hz psychomotor seizure test; type: functional, organism-based; procedure, shortened: as §5
[17] = test system: Mus musculus; assay: Anticonvulsant activity in CD1 albino mouse assessed as protection against subcutaneous pentylenetetrazole-induced seizures at 100 to 300 mg/kg, ip after 4 hrs; type: functional; settings: CD1, 4 h, read-out: MED; procedure, shortened: as §2
[18] = test system: Mus musculus; assay: Anticonvulsant activity in CD1 albino mouse assessed as protection against maximal electroshock-induced seizures at 100 to 300 mg/kg, ip after 4 hrs; type: functional; settings: read-out: MED

| SMILES | MTC [1] [mg/kg] | Activity [2] | minimal effective dose [3] [mg/kg] | Activity [4] | minimal effective dose [5] [mg/kg] | Activity [6] | TD50 [7] [mg/kg] | Time [8] [h] | Activity [9] | Activity [10] | Activity [11] | Time [12] [h] | ED50 [13] [mg/kg] | Ratio TD50/ED50 [14] | Activity [15] [%] | Activity [16] | minimal effective dose [17] [mg/kg] | minimal effective dose [18] [mg/kg] |
| --- | --- | --- | --- | --- | --- | --- | --- | --- | --- | --- | --- | --- | --- | --- | --- | --- | --- | --- |
| Cc1cccc(N2CCN(C(=O)CN3C(=O)CC(C)C3=O)CC2)c1 (stereo not given) | 300 | Non-toxic | 300 | inactive | 100 | inactive | – | – | – | – | – | – | – | – | – | – | – | – |
| CC[C@@H](C(N)=O)N1CCCC1=O | – | – | – | – | – | – | > 500 | 1 | – | – | – | – | – | – | – | – | – | – |
| CCC1(C)CC(=O)N(CC(=O)N2CCN(c3ccc(Cl)c(Cl)c3)CC2)C1=O (stereo not given) | – | Non-toxic | – | inactive | – | inactive | – | – | Non-toxic | inactive | inactive | – | – | – | – | – | – | – |
| CCC1(C)CC(=O)N(CC(=O)N2CCN(c3cccc(Cl)c3Cl)CC2)C1=O (stereo not given) | – | Non-toxic | – | inactive | – | inactive | – | – | Non-toxic | inactive | inactive | – | – | – | – | – | – | – |
| CCC1(C)CC(=O)N(CC(=O)N2CCN(c3ccccc3C)CC2)C1=O (stereo not given) | 300 | Non-toxic | 100 | inactive | 100 | inactive | – | – | – | – | – | – | – | – | – | – | – | – |
| CCCC(CCC)C(=O)O [VALPROIC ACID] | – | Non-toxic | 300 | inactive | 300 | inactive | – | 0.5 | Non-toxic | – | – | 0.5 | – | – | – | – | – | – |
| CCC1(C)CC(=O)N(CC(=O)N2CCN(c3ccc(Cl)cc3)CC2)C1=O (stereo not given) | 300 | Non-toxic | – | inactive | 100 | inactive | 196 | 0.5 | – | inactive | – | – | 128 | 1.53 | – | – | – | – |
| CC1CC(=O)N(CC(=O)N2CCN(c3ccccc3Cl)CC2)C1=O (stereo not given) | 300 | Non-toxic | 300 | inactive | 300 | inactive | > 500 | 0.25 | – | – | – | – | 152 | >3.29 | 100 | inactive | – | – |
| CCC1(C)CC(=O)NC1=O (stereo not given) [ETHOSUXIMIDE] | – | Non-toxic | – | inactive | 100 | – | – | – | Non-toxic | inactive | – | 0.25 | – | – | – | – | 300 | – |
| CC1CC(=O)N(CC(=O)N2CCN(c3ccccc3F)CC2)C1=O (stereo not given) | 300 | Non-toxic | 300 | – | – | inactive | – | – | – | – | inactive | – | – | – | – | – | – | 300 |
| CC1CC(=O)N(CC(=O)N2CCN(c3ccccc3)CC2)C1=O (stereo not given) | 300 | Non-toxic | 300 | inactive | 300 | – | – | – | – | – | – | – | – | – | – | – | 300 | – |

Reference: ChEMBL document CHEMBL3774376, “Synthesis, and anticonvulsant activity of new amides derived from 3-methyl- or 3-ethyl-3-methyl-2,5-dioxo-pyrrolidin-1-yl-acetic acids” (Bioorg Med Chem, 2016)
